The text below walks through data of article PMC7568475 (Nature metabolism, 2020).

In assay [1] the test system is human islets. Nature of the assay: Steady state urea quantification by GC-MS, human islets. It counts as cell-based.
Assay [2] has as its system human islets. Nature of the assay: NO levels by flow cytometry. The assay is classed as cell-based. The procedure, abridged: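 Islets were held 72 h in 33 mM versus 5.8 mM glucose. NO was read 24 h after cytokine treatment. For each replicate, 50 islets were dispersed in accutase at 37 °C, rinsed in PBS, and stained with DAF-FM 30 min at 37 °C. Mean FITC intensity by flow cytometry was normalized to PBS control set to 1.0.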

In the next assay the test system is GLS. Nature of the assay: GLS activity readout. The assay is classed as cell-based. The settings on record: islets, readout of GLS activity, n=2 human donors.
Assay [3] relates to human islets. The assay is described as follows: Viability of human islets. It counts as cell-based. The procedure, abridged:
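Human islets were cultured in PIM(S) with 5% human A/B serum and infected for PC knockdown 24 h before treatment, 72 h in total. Medium carried 1 mM argininosuccinate; cytokines were TNF-α 10, IL-1β 10 and IFNγ 100 ng/ml. AnnexinV/7AAD flow cytometry was run 48 h after cytokines. Positive cells lay ≥2 s.d. outside unstained sample means.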

In assay [4] the test system is human islets. Nature of the assay: 15N2-arginine tracer study in human islets. The assay is classed as cell-based. The settings on record: 15N2(guanidino)-L-arginine 72 h, cytokines 24 h, n=4 donors. The procedure, abridged: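 Human islets (150 in 2 ml) incubated 72 h with 15N2(guanidino)-L-arginine at 200 mg/L in RPMI with 5.5 mM glucose and 5% human A/B serum. Cytokine mix: TNF-α 10 ng/ml, IL-1β 10 ng/ml, IFNγ 100 ng/ml. Mass isotopomer distributions were corrected for natural abundance, normalized to tracer uptake, and expressed relative to PBS control set to 1.0.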

Assay [5] has as its system β-cells in human islet grafts. Nature of the assay: β-cell death in human islet grafts. The assay is classed as in vivo. The following applies: donor islets pre-treated before transplantation; grafts excised day 2. The procedure, abridged: (§1)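 Donor islets were pre-treated overnight at 37 °C with vehicle (1% DMSO), 5 µM compound, or 5 µM plus 1 mM PAA. Medium was RPMI uptake medium with 11 mM glucose, 10% serum and 0.1% Tween 80 (pH 6.0). Islets were washed and held 24 h in fresh media. Male NOD-SCID mice (10–12 wk) received single i.p. STZ 200 mg/kg. 500 islets went under the kidney capsule 24–48 h after blood glucose ≥300 mg/dl.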

For a further assay, the system named is diabetic NOD-SCID mice. The assay is classed as in vivo, mouse. The settings on record: 500 pre-treated human islets in diabetic NOD-SCID mice, up to 53 days. The procedure, abridged: as §1
In a further assay the test system is GK. The following applies: cited from earlier work.
Assay [6] deals with T1, recombinant human glucokinase (GK, hexokinase IV) (human, UniProt P35557 1-465).
T1 sequence (looked up): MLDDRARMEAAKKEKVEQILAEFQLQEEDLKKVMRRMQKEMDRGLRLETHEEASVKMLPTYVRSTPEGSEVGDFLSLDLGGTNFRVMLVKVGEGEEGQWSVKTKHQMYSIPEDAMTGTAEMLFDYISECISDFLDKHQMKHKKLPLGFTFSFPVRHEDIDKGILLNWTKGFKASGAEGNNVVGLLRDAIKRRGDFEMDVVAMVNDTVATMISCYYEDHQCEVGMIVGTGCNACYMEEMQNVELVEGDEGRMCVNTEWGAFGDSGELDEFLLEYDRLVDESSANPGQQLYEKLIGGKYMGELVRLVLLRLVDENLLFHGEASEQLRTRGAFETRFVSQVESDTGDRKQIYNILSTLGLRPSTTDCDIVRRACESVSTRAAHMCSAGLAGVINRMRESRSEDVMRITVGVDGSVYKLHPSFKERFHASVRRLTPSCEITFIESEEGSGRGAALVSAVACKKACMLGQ
The assay is described as follows: ITC.

Where [7] appears, read: PC-depleted human islets, cytokines, AS 1 mM, n=4 experiments, 2 donors.
Setting [8] is: human islets, inflammatory cytokines, AS 1 mM, n=3 donors.

Where no end group is shown, it is not given here.

With `OC[C@H]1OC(O)[C@H](O)[C@@H](O)[C@@H]1O` (some centres unmarked) [glucose], the “urea levels, glucotoxicity” value with human islets [1] (human islets, 33 mM glucose 72 h vs 5.8 mM glucose) is recorded as “reduces urea”. In addition, in the assay with human islets [2] (33 mM glucose 72 h vs 5.8 mM glucose), the “NO levels, glucotoxicity” value is “enhances NO levels”.
With `O=C(Cc1ccccc1)Nc1nnc(CCSCCc2nnc(NC(=O)Cc3ccccc3)s2)s1` [BPTES, Bis-2-(5-phenylacetamido-1,3,4-thiadiazol-2-yl)ethyl sulfide], the “urea levels with BPTES” value in the assay on human islets [1] (islets, n=2 human donors) is “does not affect islet urea levels”. In the assay with GLS, the “glutamate/glutamine (glu/gln) ratio” value is on record as “reduce the ratio of glutamate/glutamine”.
On to `NC(=NCCC[C@H](N)C(=O)O)N[C@@H](CC(=O)O)C(=O)O` [AS, argininosuccinic acid], for which the “viability with argininosuccinate, PC knockdown” value in the assay on human islets [3] (setting [7]) was “protects against inflammation toxicity”. The viability with argininosuccinate result in the assay with human islets [3] (setting [8]) is reported as “rescue the viability of human islets undergoing inflammation”. For the same molecule, in the assay on human islets [1] (setting [7]), the “urea levels with argininosuccinate, PC knockdown” value was “rescues urea levels”. In the assay with human islets [1] (human islets, 10–200 µM AS), the “urea levels, AS dose response” value is recorded as “had no effect on urea levels”. In the assay with human islets [1] (setting [8]), the “urea levels with argininosuccinate” value is reported as “sufficient to increase urea levels”.
As to `COC[C@H](C)Oc1cc(O[C@@H](C)Cc2ccccc2)cc(C(=O)Nc2ccc(C(=O)O)cn2)c1` [GKA50], the urea levels entry in the assay with human islets [1] (human islets, inflammatory cytokines 24 h) is recorded as “These differences were further recapitulated with a second, structurally distinct allosteric GKA”. Further, in the assay on human islets [2] (inflammatory cytokines 24 h, DAF-FM), the NO levels entry was “These differences were further recapitulated with a second, structurally distinct allosteric GKA”.
Take `CS(=O)(=O)c1ccc([C@@H](CC2CCCC2)C(=O)Nc2nccs2)cc1` [RO0281675]: in the assay on human islets [3] (human islets, TNF-α, IL-1β and IFNγ 48 h, n=6 donors (Fig. 1c)), the “viability / protection from cytokine-induced death” value was “does not protect human islets from cytokine-induced death”. Besides, the “15N2 enrichment in urea (M+2) / ureagenesis” value with human islets [4] is listed as “ureagenesis was not altered”. For the same molecule, the “β-cell death in islet grafts” value in assay [5] is recorded as “ineffective”. In addition, in the assay on diabetic NOD-SCID mice, the “hyperglycemia reversal (blood glucose)” value is “ineffective”. The “effect on GK affinity for glucose, allosteric activation” value in the assay on GK is “significantly augments the enzyme’s affinity for glucose”.
In the case of NLWAAQRYGRELRRMDDEFVDSFKK (staple (positions not given here); not fully specified) [BAD BH3 SAHBA SD (hydrocarbon stapled peptide modeled after the phospho-BAD BH3 helix)], the “stoichiometry N” value in assay [6] was 1.
